Data published in ChEMBL document CHEMBL4229460, “Design and biological evaluation of novel hybrids of 1, 5-diarylpyrazole and Chrysin for selective COX-2 inhibition” (Bioorg Med Chem, 2018).

Key:
[1] = tested on: HeLa; assay: Disruption of mitochondrial membrane potential in human HeLa cells assessed as intact mitochondrial membrane at 1.25 uM after 12 hrs by JC1 staining based flow cytometry (reference value: 99.2%); format: functional
[2] = tested on: HeLa; assay: Disruption of mitochondrial membrane potential in human HeLa cells assessed as intact mitochondrial membrane at 5 uM after 12 hrs by JC1 staining based flow cytometry (reference value: 99.2%); format: functional
[3] = tested on: HeLa; assay: Induction of apoptosis in human HeLa cells assessed as live cells at 10 uM after 24 hrs by Annexin-V-FITC/propidium iodide staining based flow cytometry (reference value: 94.6%); format: functional
Summary of the method: (§1)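 HeLa seeded at 2 × 10⁵ cells/well. Dose series was 0, 1.25, 2.5, 5 and 10 μM for 24 h; time course was 5 μM for 12, 24, 36 or 48 h. Trypsinized and washed in ice-cold PBS, then stained in binding buffer with Annexin V-FITC and PI for 10 min in the dark. Flow cytometry scored early (Annexin⁺/PI⁻) and late (Annexin⁺/PI⁺) apoptotic cells.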

[4] = tested on: HeLa; assay: Induction of apoptosis in human HeLa cells assessed as live cells at 5 uM after 36 hrs by Annexin-V-FITC/propidium iodide staining based flow cytometry (reference value: 95.1%); format: functional; summary of the method: as §1
[5] = tested on: HeLa; assay: Induction of apoptosis in human HeLa cells assessed as late apoptotic cells at 2.5 uM after 24 hrs by Annexin-V-FITC/propidium iodide staining based flow cytometry (reference value: 1.72%); format: functional; summary of the method: as §1
[6] = tested on: HEK-293T; assay: Cytotoxicity against human 293T cells after 48 hrs by MTT assay; format: cell-based
[7] = tested on: HeLa; assay: Cell cycle arrest in human HeLa cells assessed as accumulation at G1 phase at 1.25 uM after 24 hrs by propidium iodide staining based flow cytometry (reference value: 55.51%); format: functional
[8] = tested on: HeLa; assay: Induction of apoptosis in human HeLa cells assessed as late apoptotic cells at 5 uM after 48 hrs by Annexin-V-FITC/propidium iodide staining based flow cytometry (reference value: 2.57%); format: functional; summary of the method: as §1
[9] = target: Prostaglandin G/H synthase 1 (Homo sapiens, UniProt P23219); assay: Inhibition of COX1 (unknown origin) using arachidonic acid as substrate pretreated for 10 mins followed by substrate addition and measured after 2 mins by ELISA; format: ADME
[10] = tested on: HeLa; assay: Cell cycle arrest in human HeLa cells assessed as accumulation at G1 phase at 2.5 uM after 24 hrs by propidium iodide staining based flow cytometry (reference value: 55.51%); format: functional
[11] = tested on: HeLa; assay: Induction of apoptosis in human HeLa cells assessed as late apoptotic cells at 10 uM after 24 hrs by Annexin-V-FITC/propidium iodide staining based flow cytometry (reference value: 1.72%); format: functional; summary of the method: as §1
[12] = tested on: HeLa; assay: Induction of apoptosis in human HeLa cells assessed as necrotic cells at 5 uM after 36 hrs by Annexin-V-FITC/propidium iodide staining based flow cytometry (reference value: 1.12%); format: functional
Summary of the method: (§2)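 HeLa cells in DMEM with 10% FBS, penicillin/streptomycin, 37 °C, 5% CO₂; seeded 2 × 10⁵ cells/well in six-well plates, treated at 0, 1.25, 2.5, 5 and 10 μM for 24 h, or at 5 μM for 12, 24, 36 or 48 h. Cells trypsinized, washed in ice-cold PBS, stained in binding buffer with Annexin V-FITC and PI for 10 min in the dark, then analyzed by flow cytometry.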

[13] = tested on: HeLa; assay: Induction of apoptosis in human HeLa cells assessed as necrotic cells at 5 uM after 48 hrs by Annexin-V-FITC/propidium iodide staining based flow cytometry (reference value: 1.12%); format: functional; summary of the method: as §2
[14] = target: T1, Prostaglandin G/H synthase 2 (Homo sapiens, UniProt P35354); assay: Inhibition of COX2 (unknown origin) using arachidonic acid as substrate pretreated for 10 mins followed by substrate addition and measured after 2 mins by ELISA
T1 sequence (P35354 whole entry): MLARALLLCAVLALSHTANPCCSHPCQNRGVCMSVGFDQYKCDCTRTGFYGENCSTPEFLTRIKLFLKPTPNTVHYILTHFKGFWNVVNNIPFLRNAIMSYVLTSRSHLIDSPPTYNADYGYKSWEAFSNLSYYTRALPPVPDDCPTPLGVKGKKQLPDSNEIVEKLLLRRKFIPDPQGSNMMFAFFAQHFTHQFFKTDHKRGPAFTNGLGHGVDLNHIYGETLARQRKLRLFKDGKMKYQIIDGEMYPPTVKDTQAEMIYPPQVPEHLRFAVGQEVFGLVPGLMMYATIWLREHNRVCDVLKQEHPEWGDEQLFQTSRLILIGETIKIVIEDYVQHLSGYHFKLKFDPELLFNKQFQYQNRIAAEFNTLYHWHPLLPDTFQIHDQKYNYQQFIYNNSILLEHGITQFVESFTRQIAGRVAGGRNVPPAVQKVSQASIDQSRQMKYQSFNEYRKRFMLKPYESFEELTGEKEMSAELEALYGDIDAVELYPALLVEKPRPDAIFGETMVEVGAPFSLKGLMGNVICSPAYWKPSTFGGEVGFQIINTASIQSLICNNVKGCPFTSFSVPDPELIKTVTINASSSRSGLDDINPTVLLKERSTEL

[15] = tested on: HeLa; assay: Cell cycle arrest in human HeLa cells assessed as accumulation at S phase at 5 uM after 24 hrs by propidium iodide staining based flow cytometry (reference value: 18.16%); format: functional
[16] = tested on: HeLa; assay: Disruption of mitochondrial membrane potential in human HeLa cells assessed as collapse of the mitochondrial membrane potential at 1.25 uM after 12 hrs by JC1 staining based flow cytometry (reference value: 0.768%); format: functional
[17] = tested on: HeLa; assay: Induction of apoptosis in human HeLa cells assessed as early apoptotic cells at 5 uM after 36 hrs by Annexin-V-FITC/propidium iodide staining based flow cytometry (reference value: 1.24%); format: functional; summary of the method: as §1
[18] = tested on: HeLa; assay: Disruption of mitochondrial membrane potential in human HeLa cells assessed as collapse of the mitochondrial membrane potential at 2.5 uM after 12 hrs by JC1 staining based flow cytometry (reference value: 0.768%); format: functional
[19] = tested on: HeLa; assay: Cell cycle arrest in human HeLa cells assessed as accumulation at G1 phase at 5 uM after 24 hrs by propidium iodide staining based flow cytometry (reference value: 55.51%); format: functional
[20] = tested on: HeLa; assay: Cell cycle arrest in human HeLa cells assessed as accumulation at G2/M phase at 10 uM after 24 hrs by propidium iodide staining based flow cytometry (reference value: 21.45%); format: functional
[21] = tested on: HeLa; assay: Cell cycle arrest in human HeLa cells assessed as accumulation at S phase at 2.5 uM after 24 hrs by propidium iodide staining based flow cytometry (reference value: 18.16%); format: functional
[22] = tested on: HeLa; assay: Induction of apoptosis in human HeLa cells assessed as live cells at 1.25 uM after 24 hrs by Annexin-V-FITC/propidium iodide staining based flow cytometry (reference value: 94.6%); format: functional; summary of the method: as §1
[23] = tested on: HeLa; assay: Cell cycle arrest in human HeLa cells assessed as accumulation at G2/M phase at 1.25 uM after 24 hrs by propidium iodide staining based flow cytometry (reference value: 21.45%); format: functional
[24] = tested on: MCF7; assay: Antiproliferative activity against human MCF7 cells after 48 hrs by MTT assay; format: functional, cell-based; settings: MCF7, 48 h
[25] = tested on: HeLa; assay: Antiproliferative activity against human HeLa cells after 48 hrs by MTT assay; format: functional, cell-based

Sequence of Prostaglandin G/H synthase 1 (P23219 whole entry): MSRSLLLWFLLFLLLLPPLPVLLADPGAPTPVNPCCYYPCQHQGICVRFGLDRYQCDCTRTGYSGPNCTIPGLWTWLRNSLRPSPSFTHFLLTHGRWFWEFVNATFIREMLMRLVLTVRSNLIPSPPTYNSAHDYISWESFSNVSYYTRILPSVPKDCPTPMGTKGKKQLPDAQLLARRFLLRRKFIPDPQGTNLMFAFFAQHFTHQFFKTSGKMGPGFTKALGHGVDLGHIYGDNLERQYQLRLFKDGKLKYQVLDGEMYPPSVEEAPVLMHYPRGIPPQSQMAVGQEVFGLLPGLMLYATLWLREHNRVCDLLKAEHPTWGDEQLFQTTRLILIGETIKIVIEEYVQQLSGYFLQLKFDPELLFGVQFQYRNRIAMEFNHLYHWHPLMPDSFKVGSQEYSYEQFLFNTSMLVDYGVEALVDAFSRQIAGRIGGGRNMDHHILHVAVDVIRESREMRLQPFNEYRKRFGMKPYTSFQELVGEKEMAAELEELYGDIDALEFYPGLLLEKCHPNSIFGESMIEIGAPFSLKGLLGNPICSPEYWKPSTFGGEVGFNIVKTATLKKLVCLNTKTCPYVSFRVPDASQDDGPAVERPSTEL

COc1ccc(-c2cc(COC(=O)COc3cc(O)c4c(=O)cc(-c5ccccc5)oc4c3)nn2-c2ccc(C)cc2)cc1
Activity [1]: 96.5% | Activity [2]: 90.5% | Activity [3]: 51.4% | Activity [4]: 48.7% | Activity [5]: 8.28% | IC50 [6]: 194 µM | Activity [7]: 62.63% | Activity [8]: 7.54% | IC50 [9]: 47.5 µM | Activity [10]: 67.88% | Activity [11]: 11.5% | Activity [12]: 2.08% | Activity [13]: 1.43% | IC50 [14]: 0.23 µM | Activity [15]: 15.67% | Activity [16]: 3.1% | Activity [17]: 40.4% | Activity [18]: 5.61% | Activity [19]: 72.83% | Activity [20]: 5.24% | Activity [21]: 18.61% | Activity [22]: 83.2% | Activity [23]: 13.65% | IC50 [24]: 3.23 µM | IC50 [25]: 1.12 µM
